Results: ChEMBL document CHEMBL1128216, “Rational design and synthesis of small molecule, non-oligosaccharide selectin inhibitors: (alpha-D-mannopyranosyloxy)biphenyl-substituted carboxylic acids” (J Med Chem, 1995)

Key:
[1] = molecular target: T1, E-selectin (Homo sapiens, UniProt P16581); assay: In vitro inhibition of HL60 (human leukemia) cell binding to human recombinant e-selectin.; assay type: cell-based, HL-60
T1 sequence (P16581 whole entry): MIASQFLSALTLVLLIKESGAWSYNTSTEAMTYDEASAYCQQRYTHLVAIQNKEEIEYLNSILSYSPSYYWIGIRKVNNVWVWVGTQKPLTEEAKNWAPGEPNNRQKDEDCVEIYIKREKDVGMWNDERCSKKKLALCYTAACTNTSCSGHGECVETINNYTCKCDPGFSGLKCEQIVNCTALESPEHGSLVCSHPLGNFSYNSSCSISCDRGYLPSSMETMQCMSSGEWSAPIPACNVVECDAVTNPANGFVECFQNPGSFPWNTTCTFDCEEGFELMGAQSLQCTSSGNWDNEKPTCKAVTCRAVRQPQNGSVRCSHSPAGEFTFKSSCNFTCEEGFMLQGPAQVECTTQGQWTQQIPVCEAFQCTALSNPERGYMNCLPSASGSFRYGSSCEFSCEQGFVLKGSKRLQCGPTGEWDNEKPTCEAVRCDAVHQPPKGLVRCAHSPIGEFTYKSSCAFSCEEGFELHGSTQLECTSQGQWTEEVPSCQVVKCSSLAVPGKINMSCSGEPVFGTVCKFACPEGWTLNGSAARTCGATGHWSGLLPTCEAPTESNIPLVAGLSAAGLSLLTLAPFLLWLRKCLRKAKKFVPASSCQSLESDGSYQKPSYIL
How it was run: (§1)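 Human E-selectin (lectin, EGF and two complement repeats) fused to mouse IgG was captured on anti-mouse IgG magnetic beads overnight at 4 °C. Wells were pre-blocked with 3% BSA/PBS. Compound in PBS was mixed with calcein-labelled HL60 cells (10⁷/mL, RPMI 1640 + 10% FCS) and beads (4 × 10⁶/mL) for 10 min at room temperature. Unbound cells were removed magnetically with two PBS washes, and bound cells were lysed in 1% NP40.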

[2] = molecular target: T2, P-selectin (Homo sapiens) (UniProt P16109); assay: In vitro inhibitory activity against sialyl Lewis X expressing HL60 cell binding Selectin P at 24 mM concentration; assay type: cell-based; conditions: HL-60
T2 sequence (whole entry): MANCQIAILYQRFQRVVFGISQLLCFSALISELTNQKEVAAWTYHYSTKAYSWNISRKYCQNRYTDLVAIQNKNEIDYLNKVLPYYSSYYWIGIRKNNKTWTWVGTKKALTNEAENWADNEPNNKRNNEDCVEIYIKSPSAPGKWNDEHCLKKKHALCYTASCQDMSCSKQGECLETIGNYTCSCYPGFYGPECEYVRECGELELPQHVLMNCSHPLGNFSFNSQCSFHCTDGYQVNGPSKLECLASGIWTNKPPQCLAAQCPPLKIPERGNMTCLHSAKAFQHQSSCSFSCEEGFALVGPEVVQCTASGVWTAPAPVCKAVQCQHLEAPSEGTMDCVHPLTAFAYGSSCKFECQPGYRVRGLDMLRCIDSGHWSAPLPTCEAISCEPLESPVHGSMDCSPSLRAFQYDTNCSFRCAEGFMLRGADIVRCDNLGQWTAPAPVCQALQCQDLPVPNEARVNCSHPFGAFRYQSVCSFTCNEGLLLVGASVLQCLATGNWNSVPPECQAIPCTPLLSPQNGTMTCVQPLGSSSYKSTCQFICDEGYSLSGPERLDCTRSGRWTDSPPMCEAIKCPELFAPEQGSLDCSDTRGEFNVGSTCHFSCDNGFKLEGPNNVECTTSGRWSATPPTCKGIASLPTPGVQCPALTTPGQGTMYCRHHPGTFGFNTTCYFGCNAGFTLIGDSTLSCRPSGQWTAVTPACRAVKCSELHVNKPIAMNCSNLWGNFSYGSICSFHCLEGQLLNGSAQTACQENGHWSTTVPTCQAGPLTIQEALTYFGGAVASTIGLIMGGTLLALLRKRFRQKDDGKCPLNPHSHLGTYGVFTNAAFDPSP

[3] = molecular target: T3, L-selectin (Mus musculus) (UniProt P18337); assay: In vitro inhibitory activity against sialyl Lewis X expressing HL60 cell binding to Selectin L at 6 mM concentration; assay type: cell-based; conditions: HL-60
T3 sequence (whole entry): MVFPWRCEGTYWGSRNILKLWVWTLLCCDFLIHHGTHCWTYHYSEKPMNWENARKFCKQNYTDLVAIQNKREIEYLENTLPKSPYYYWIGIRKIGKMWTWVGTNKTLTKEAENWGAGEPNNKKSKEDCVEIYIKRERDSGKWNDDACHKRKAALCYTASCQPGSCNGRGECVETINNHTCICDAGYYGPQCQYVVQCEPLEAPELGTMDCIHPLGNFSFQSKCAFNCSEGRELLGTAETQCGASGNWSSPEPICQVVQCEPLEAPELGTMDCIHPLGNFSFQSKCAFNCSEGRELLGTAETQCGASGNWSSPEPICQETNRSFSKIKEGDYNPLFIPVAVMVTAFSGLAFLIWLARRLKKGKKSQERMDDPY

[4] = molecular target: T4, E-selectin (Homo sapiens) (UniProt P16581); assay: In vitro inhibitory activity against sialyl Lewis X expressing HL60 cell binding to recombinant human E-selectin at 32 mM concentration; assay type: cell-based; conditions: HL-60; how it was run: as §1
T4 sequence (whole entry): T1 sequence (P16581 whole entry)

[5] = molecular target: T2, P-selectin (Homo sapiens); assay: In vitro inhibitory activity against sialyl Lewis X expressing HL60 cell binding Selectin P at 20 mM concentration; assay type: cell-based; conditions: HL-60
[6] = molecular target: T3, L-selectin (Mus musculus); assay: In vitro inhibitory activity against sialyl Lewis X expressing HL60 cell binding Selectin L at 5 mM concentration; assay type: cell-based; conditions: HL-60
[7] = molecular target: T4, E-selectin (Homo sapiens); assay: In vitro inhibitory activity against sialyl Lewis X expressing HL60 cell binding to recombinant human E-selectin at 17 mM concentration; assay type: cell-based; conditions: HL-60; how it was run: as §1
[8] = molecular target: T5, P-selectin (Homo sapiens, UniProt P16109); assay: In vitro inhibitory activity against sialyl Lewis X expressing HL60 cell binding Selectin P; assay type: cell-based, HL-60
T5 sequence (P16109 whole entry): T2 sequence (whole entry)

[9] = molecular target: T2, P-selectin (Homo sapiens); assay: In vitro inhibitory activity against sialyl Lewis X expressing HL60 cell binding Selectin P at 27 mM concentration; assay type: cell-based; conditions: HL-60
[10] = molecular target: T4, E-selectin (Homo sapiens); assay: In vitro inhibitory activity against sialyl Lewis X expressing HL60 cell binding to recombinant human E-selectin at 27 mM concentration; assay type: cell-based; conditions: HL-60; how it was run: as §1

## O=C(O)COCc1cccc(-c2ccccc2O[C@H]2O[C@H](CO)[C@@H](O)[C@@H](O)[C@@H]2O)c1
[1]
  IC50: 9.5 mM
[2]
  inhibition: 0%
[3]
  inhibition: 30%

## O=C(O)C[C@@H](NC(=O)c1cccc(-c2ccccc2O[C@H]2O[C@H](CO)[C@@H](O)[C@@H](O)[C@@H]2O)c1)C(=O)O
[4]
  inhibition: 0%
[5]
  inhibition: 40%
[6]
  inhibition: 0%

## O=C(O)C(Oc1cccc(-c2ccccc2O[C@H]2O[C@H](CO)[C@@H](O)[C@@H](O)[C@@H]2O)c1)c1ccccc1 (stereo partly drawn)
[7]
  inhibition: 70%
[3]
  inhibition: 0%
[8]
  IC50: 17 mM

## O=C(O)c1cccc(-c2ccccc2O[C@H]2O[C@H](CO)[C@@H](O)[C@@H](O)[C@@H]2O)c1
[1]
  IC50: 16 mM
[9]
  inhibition: 0%
[3]
  inhibition: 15%

## NCCCC[C@H](NC(=O)c1ccc(-c2ccccc2O[C@H]2O[C@H](CO)[C@@H](O)[C@@H](O)[C@@H]2O)cc1)C(=O)O
[10]
  inhibition: 33%
